Measurements as given in ChEMBL document CHEMBL3091458, “Design, synthesis, and biological evaluation of 1,2,4-triazole bearing 5-substituted biphenyl-2-sulfonamide derivatives as potential antihypertensive candidates” (Bioorg Med Chem, 2013).

Experiments:
[1] = Displacement of [125I]-Ang-2 from AT2 receptor in porcine myometrial membranes after 1.5 hrs; assay type: cell membranes, Sus scrofa
Outline: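 Membranes were made from porcine uteri (myometrium). AT1 binding was blocked by adding losartan. [125I]Ang II binding ran in 50 mM Tris-HCl pH 7.4 with 100 mM NaCl, 10 mM MgCl2, 1 mM EDTA, 0.025% bacitracin and 0.2% BSA, at 25 °C for 1.5 h. Bound ligand was caught on GF/C filters, washed with cold Tris and gamma-counted. IC50 was the concentration displacing 50% of specific binding. Run in triplicate.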

[2] = Displacement of [125I]-Ang-2 from AT1 receptor in rat liver membranes after 1.5 hrs; assay type: cell membranes, Membrane
[3] = target: T1, Type-2 angiotensin II receptor (Homo sapiens, UniProt P50052); test: Binding affinity to AT2 receptor (unknown origin)
T1 sequence (P50052 whole entry): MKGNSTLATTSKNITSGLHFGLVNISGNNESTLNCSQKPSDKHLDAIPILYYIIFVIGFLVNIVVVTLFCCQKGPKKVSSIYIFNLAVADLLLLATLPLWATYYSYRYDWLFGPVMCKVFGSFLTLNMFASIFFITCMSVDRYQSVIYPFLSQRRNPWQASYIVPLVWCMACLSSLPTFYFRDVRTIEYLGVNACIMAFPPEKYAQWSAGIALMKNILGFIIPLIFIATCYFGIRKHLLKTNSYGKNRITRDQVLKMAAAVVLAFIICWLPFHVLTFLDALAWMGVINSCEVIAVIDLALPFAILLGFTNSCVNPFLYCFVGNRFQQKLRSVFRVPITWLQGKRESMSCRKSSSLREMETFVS

[4] = target: T2, Type-1 angiotensin II receptor (Homo sapiens, UniProt P30556); test: Binding affinity to AT1 receptor (unknown origin)
T2 sequence (P30556 whole entry): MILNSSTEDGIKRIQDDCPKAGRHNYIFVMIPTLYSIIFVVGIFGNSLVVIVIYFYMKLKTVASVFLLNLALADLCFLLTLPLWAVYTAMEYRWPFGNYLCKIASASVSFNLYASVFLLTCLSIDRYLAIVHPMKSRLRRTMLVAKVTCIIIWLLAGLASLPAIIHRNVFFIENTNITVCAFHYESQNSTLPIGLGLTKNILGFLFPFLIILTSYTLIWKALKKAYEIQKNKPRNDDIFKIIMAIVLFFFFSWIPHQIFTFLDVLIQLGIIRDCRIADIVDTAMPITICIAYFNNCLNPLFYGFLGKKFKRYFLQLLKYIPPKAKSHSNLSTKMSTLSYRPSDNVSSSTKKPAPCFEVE

Rattus norvegicus [5] = test: Toxicity in renal spontaneously hypertensive rat model assessed as reduction of heart rate at 20 mg/kg, po measured at 8 hrs by tail-cuff method relative to control; assay type: organism-based; set-up: dose 20 mg/kg, route oral; settings: in vivo
Outline: (§1)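 Spontaneously hypertensive rats were dosed orally with the test agent at 20 mg/kg, with a saline-dosed control group. SAP, DAP, MAP and heart rate were recorded before dosing and at 1, 2, 4, 6 and 8 h after. Change was taken as the post-dose value minus the pre-dose value. Significance was judged against the control at p < 0.1 and p < 0.05.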

Rattus norvegicus [6] = test: Toxicity in renal spontaneously hypertensive rat model assessed as reduction of heart rate at 20 mg/kg, po measured at 6 hrs by tail-cuff method relative to control; assay type: organism-based; set-up: dose 20 mg/kg, route oral; settings: in vivo; outline: as §1
Rattus norvegicus [7] = test: Toxicity in renal spontaneously hypertensive rat model assessed as reduction of heart rate at 20 mg/kg, po measured at 4 hrs by tail-cuff method relative to control; assay type: organism-based; set-up: dose 20 mg/kg, route oral; settings: in vivo; outline: as §1
Rattus norvegicus [8] = test: Toxicity in renal spontaneously hypertensive rat model assessed as reduction of heart rate at 20 mg/kg, po measured at 2 hrs by tail-cuff method relative to control; assay type: organism-based; set-up: dose 20 mg/kg, route oral; settings: in vivo; outline: as §1
Rattus norvegicus [9] = test: Toxicity in renal spontaneously hypertensive rat model assessed as reduction of heart rate at 20 mg/kg, po measured at 1 hr by tail-cuff method relative to control; assay type: organism-based; set-up: dose 20 mg/kg, route oral; settings: in vivo; outline: as §1
Rattus norvegicus [10] = test: Antihypertensive activity in renal spontaneously hypertensive rat model assessed as reduction of mean arterial pressure at 20 mg/kg, po measured at 6 hrs by tail-cuff method relative to control; assay type: functional, Artery; outline: as §1
Rattus norvegicus [11] = test: Antihypertensive activity in renal spontaneously hypertensive rat model assessed as reduction of mean arterial pressure at 20 mg/kg, po measured at 4 hrs by tail-cuff method relative to control; assay type: functional, Artery; outline: as §1
Rattus norvegicus [12] = test: Antihypertensive activity in renal spontaneously hypertensive rat model assessed as reduction of mean arterial pressure at 20 mg/kg, po measured at 1 hr by tail-cuff method relative to control; assay type: functional, Artery; outline: as §1
Rattus norvegicus [13] = test: Antihypertensive activity in renal spontaneously hypertensive rat model assessed as reduction of diastolic arterial pressure at 20 mg/kg, po measured at 8 hrs by tail-cuff method relative to control; assay type: functional, Artery; outline: as §1
Rattus norvegicus [14] = test: Antihypertensive activity in renal spontaneously hypertensive rat model assessed as reduction of diastolic arterial pressure at 20 mg/kg, po measured at 6 hrs by tail-cuff method relative to control; assay type: functional, Artery; outline: as §1
Rattus norvegicus [15] = test: Antihypertensive activity in renal spontaneously hypertensive rat model assessed as reduction of diastolic arterial pressure at 20 mg/kg, po measured at 4 hrs by tail-cuff method relative to control; assay type: functional, Artery; outline: as §1
Rattus norvegicus [16] = test: Antihypertensive activity in renal spontaneously hypertensive rat model assessed as reduction of diastolic arterial pressure at 20 mg/kg, po measured at 2 hrs by tail-cuff method relative to control; assay type: functional, Artery; outline: as §1
Rattus norvegicus [17] = test: Antihypertensive activity in renal spontaneously hypertensive rat model assessed as reduction of diastolic arterial pressure at 20 mg/kg, po measured at 1 hr by tail-cuff method relative to control; assay type: functional, Artery; outline: as §1
Rattus norvegicus [18] = test: Antihypertensive activity in renal spontaneously hypertensive rat model assessed as reduction of systolic arterial pressure at 20 mg/kg, po measured at 8 hrs by tail-cuff method relative to control; assay type: functional, Artery; outline: as §1
Rattus norvegicus [19] = test: Antihypertensive activity in renal spontaneously hypertensive rat model assessed as reduction of systolic arterial pressure at 20 mg/kg, po measured at 6 hrs by tail-cuff method relative to control; assay type: functional, Artery; outline: as §1
Rattus norvegicus [20] = test: Antihypertensive activity in renal spontaneously hypertensive rat model assessed as reduction of systolic arterial pressure at 20 mg/kg, po measured at 4 hrs by tail-cuff method relative to control; assay type: functional, Artery; outline: as §1
Rattus norvegicus [21] = test: Antihypertensive activity in renal spontaneously hypertensive rat model assessed as reduction of systolic arterial pressure at 20 mg/kg, po measured at 2 hrs by tail-cuff method relative to control; assay type: functional, Artery; outline: as §1
Rattus norvegicus [22] = test: Antihypertensive activity in renal spontaneously hypertensive rat model assessed as reduction of systolic arterial pressure at 20 mg/kg, po measured at 1 hr by tail-cuff method relative to control; assay type: functional, Artery; outline: as §1
Rattus norvegicus [23] = test: Antihypertensive activity in renal spontaneously hypertensive rat model assessed as reduction of mean arterial pressure at 20 mg/kg, po measured at 8 hrs by tail-cuff method relative to control; assay type: functional, Artery; outline: as §1
Rattus norvegicus [24] = test: Antihypertensive activity in renal spontaneously hypertensive rat model assessed as reduction of mean arterial pressure at 20 mg/kg, po measured at 2 hrs by tail-cuff method relative to control; assay type: functional, Artery; outline: as §1

SMILES	IC50 [1] [µM]	IC50 [2] [µM]	further results
CCCCC(=O)NS(=O)(=O)c1ccc(C)cc1-c1ccc(Cn2cncn2)cc1	0.106	> 10	–
CCOC(=O)NS(=O)(=O)c1ccc(C)cc1-c1ccc(Cn2cncn2)cc1	0.064	> 10	–
Cc1ccc(S(=O)(=O)NC(=O)OC(C)(C)C)c(-c2ccc(Cn3cncn3)cc2)c1	0.289	> 10	–
CCOC(=O)NS(=O)(=O)c1ccc(CN(CC)CC)cc1-c1ccc(Cn2cncn2)cc1	0.117	> 10	–
CCN(CC)Cc1ccc(S(=O)(=O)NC(=O)OCc2ccccc2)c(-c2ccc(Cn3cncn3)cc2)c1	> 10	> 10	–
CCCCOC(=O)NS(=O)(=O)c1ccc(CC(C)C)cc1-c1ccc(NC)cc1	> 10	> 10	–
CCCCOC(=O)NS(=O)(=O)c1ccc(CC(C)C)cc1-c1ccc(NCCC)cc1	> 10	> 10	–
CCCCc1nn(C)c(=O)n1Cc1ccc(-n2cccc2-c2nnn[nH]2)cc1	–	–	IC50 [3]: > 10 µM; IC50 [4]: 0.0025 µM
CCCCOC(=O)NS(=O)(=O)c1sc(CC(C)C)cc1-c1ccc(Cn2ccnc2)cc1 [BULOXIBUTID]	0.0004	> 10	–

Now from value to molecule, other results behind:

IC50 [1] [µM]	IC50 [2] [µM]	SMILES	further results
0.016	> 10	CCCCOC(=O)NS(=O)(=O)c1ccc(C)cc1-c1ccc(Cn2cncn2)cc1	–
> 10	> 10	Cc1ccc(S(=O)(=O)NC(=O)OCc2ccccc2)c(-c2ccc(Cn3cncn3)cc2)c1	–
0.01	> 10	CCCCOC(=O)NS(=O)(=O)c1ccc(CN(CC)CC)cc1-c1ccc(Cn2cncn2)cc1	–
> 10	> 10	CCCCOC(=O)NS(=O)(=O)c1ccc(CC(C)C)cc1-c1ccc(N)cc1	–
> 10	> 10	CCCCOC(=O)NS(=O)(=O)c1ccc(CC(C)C)cc1-c1ccc(NCC)cc1	–
> 10	0.085	CCCCc1nc(Cl)c(CO)n1Cc1ccc(-c2ccccc2-c2nnn[nH]2)cc1 [LOSARTAN]	Activity (Rattus norvegicus [5]): -13.2 bpm; Activity (Rattus norvegicus [6]): -14.05 bpm; Activity (Rattus norvegicus [7]): -10.57 bpm; Activity (Rattus norvegicus [8]): -7.1 bpm; Activity (Rattus norvegicus [9]): -2 bpm; Activity (Rattus norvegicus [10]): -19.12 mmHg; Activity (Rattus norvegicus [11]): -15.13 mmHg; Activity (Rattus norvegicus [12]): -3.05 mmHg; Activity (Rattus norvegicus [13]): -13.09 mmHg; Activity (Rattus norvegicus [14]): -17.58 mmHg; Activity (Rattus norvegicus [15]): -14.25 mmHg; Activity (Rattus norvegicus [16]): -8.96 mmHg; Activity (Rattus norvegicus [17]): -7.76 mmHg; Activity (Rattus norvegicus [18]): -14.02 mmHg; Activity (Rattus norvegicus [19]): -20.23 mmHg; Activity (Rattus norvegicus [20]): -15.55 mmHg; Activity (Rattus norvegicus [21]): -5.21 mmHg; Activity (Rattus norvegicus [22]): -2.8 mmHg; Activity (Rattus norvegicus [23]): -14.55 mmHg; Activity (Rattus norvegicus [24]): -7.33 mmHg
